pKd: −log10 of the molar value. Activity calls are given as the source filed them. The calls are words filed in the database; no cut-off is given here.
Assays:
[1] = Binding affinity to 8-bp AT rich duplex DNA (unknown origin) by isothermal titration calorimetry
[2] = Stabilization of c-MYC Pu27 G-quadruplex DNA (unknown origin) assessed as inhibition of Taq polymerase-mediated polymerization/extension of Pu27 and Pu27rev oligomers at 10 uM preincubated for 6 hrs followed by Taq polymerase addition by PCR stop assay
[3] = Binding affinity to 5'-FAM/3'-TAMRA labeled k-RAS21R 21-mer G-quadruplex DNA (unknown origin) assessed as change in melting temperature at 4 uM after 12 hrs by TR-FRET assay
Summary of the method: (§1)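 Dual-labeled FAM/TAMRA oligos diluted to 800 nM in 60 mM potassium cacodylate (pH 7.2), annealed 10 min at 85 °C and cooled to room temperature. Mixed 1:1 with ligand at […] in the same buffer. Equilibrated at least 12 h at 4 °C. ΔT1/2 taken as melting temperature with minus without ligand, in triplicate, averaged.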

[4] = Binding affinity to wild type Bcl2 27-mer G-quadruplex DNA (unknown origin) by isothermal titration calorimetry
[5] = Stabilization of c-MYC template Pu27-13,14 mutant DNA (unknown origin) assessed as inhibition of Taq polymerase-mediated polymerization/extension of Pu27-13,14 mutant and Pu27rev oligomers at 25 uM preincubated for 6 hrs followed by Taq polymerase addition by PCR stop assay
[6] = Binding affinity to 5'-FAM/3'-TAMRA labeled F21T 21-mer G-quadruplex DNA (unknown origin) assessed as change in melting temperature at 4 uM after 12 hrs by TR-FRET assay; summary of the method: as §1
[7] = Binding affinity to 5'-FAM/3'-TAMRA labeled c-MYC 22-mer G-quadruplex DNA (unknown origin) assessed as change in melting temperature at 4 uM after 12 hrs by TR-FRET assay; summary of the method: as §1
[8] = Stabilization of c-MYC template Pu27 mutant DNA (unknown origin) assessed as inhibition of Taq polymerase-mediated polymerization/extension of Pu27 mutant and Pu27rev oligomers at 1 to 25 uM preincubated for 6 hrs followed by Taq polymerase addition by PCR stop assay
[9] = Selectivity ratio of Kd for 8-bp AT rich duplex DNA (unknown origin) to Kd for wild type Bcl2 27-mer G-quadruplex DNA (unknown origin)
[10] = Binding affinity to wild type c-MYC 24-mer G-quadruplex DNA (unknown origin) by isothermal titration calorimetry
[11] = Antiproliferative activity against human OVCAR3 cells after 72 hrs by WST-1 assay; assay type: functional; settings: OVCAR-3, 72 h
Summary of the method: (§2)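 Cells seeded in 96-well plates the afternoon before treatment, at numbers keeping them in log-phase growth; about 18 h later, compounds semi-serially diluted in DMSO then growth medium and added. Incubation 72 h, then WST-1 added and plates read after 4 more hours at 37 °C. GI50 derived from curve fits; viability expressed relative to DMSO control.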

[12] = Binding affinity to 5'-FAM/3'-TAMRA labeled c-kit2 26-mer G-quadruplex DNA (unknown origin) assessed as change in melting temperature at 4 uM after 12 hrs by TR-FRET assay; summary of the method: as §1
[13] = Antiproliferative activity against human PC3 cells assessed as cell viability at 20 uM after 72 hrs by WST-1 assay relative to control; assay type: functional; settings: PC-3, 72 h, read-out: Activity; summary of the method: as §2
[14] = Selectivity ratio of Kd for 8-bp AT rich duplex DNA (unknown origin) to Kd for wild type c-MYC 24-mer G-quadruplex DNA (unknown origin)
[15] = Binding affinity to 5'-FAM/3'-TAMRA labeled 26-mer duplex DNA (unknown origin) assessed as change in melting temperature at 4 uM after 12 hrs by TR-FRET assay
MDA-MB-231 [16] = assay: Antiproliferative activity against human MDA-MB-231 cells assessed as cell viability at 20 uM after 72 hrs by WST-1 assay relative to control; assay type: functional; settings: MDA-MB-231, 72 h, read-out: Activity; summary of the method: as §2
[17] = Antiproliferative activity against human bone marrow cells after 72 hrs by WST-1 assay; assay type: cell-based, Bone marrow cell
Summary of the method: (§3)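 Cells seeded the afternoon before treatment at densities giving log-phase growth; about 18 h later compounds, semi-serially diluted in DMSO then growth medium, were added. After 72 h WST-1 was added, with a further 4 h at 37 °C before plate reading. GI50 values were calculated from the curves. NBM was grown in RPMI; MCR5A was handled per ATCC.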

[18] = Antiproliferative activity against human PC3 cells after 72 hrs by WST-1 assay; assay type: functional; settings: PC-3, 72 h; summary of the method: as §2
MDA-MB-231 [19] = assay: Binding affinity to c-MYC G-quadruplex DNA in human MDA-MB-231 cells assessed as inhibition of c-MYC protein expression at 27.25 uM incubated for 6 hrs by Western blot analysis relative to control; assay type: cell-based
Summary of the method: (§4)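 MDA-MB-231 cells, grown in DMEM with 10% heat-inactivated FBS at 37 °C and 5% CO2, exposed for 6 or 24 h; DMSO vehicle as comparator. Cells harvested, PBS-washed, lysed in RIPA with protease inhibitors. Blots probed with c-MYC antibody (1:1000) and HRP anti-rabbit IgG (1:10,000), β-actin as loading control. Densitometry given as percent of vehicle at each time point.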

[20] = Stabilization of c-MYC template Pu27 mutant DNA (unknown origin) assessed as inhibition of Taq polymerase-mediated polymerization/extension of Pu27 mutant and Pu27rev oligomers at 1 to 100 uM preincubated for 6 hrs followed by Taq polymerase addition by PCR stop assay
MDA-MB-231 [21] = assay: Binding affinity to c-MYC G-quadruplex DNA in human MDA-MB-231 cells assessed as inhibition of c-MYC protein expression at 27.25 uM incubated for 24 hrs by Western blot analysis relative to control; assay type: cell-based; summary of the method: as §4
[22] = Stabilization of c-MYC template Pu27-13,14 mutant DNA (unknown origin) assessed as inhibition of Taq polymerase-mediated polymerization/extension of Pu27-13,14 mutant and Pu27rev oligomers at 100 uM preincubated for 6 hrs followed by Taq polymerase addition by PCR stop assay
[23] = Stabilization of c-MYC pu27 G-quadruplex DNA (unknown origin) assessed as inhibition of Taq polymerase-mediated polymerization/extension of Pu27 and Pu27rev oligomers at 100 uM preincubated for 6 hrs followed by Taq polymerase addition by PCR stop assay
[24] = Binding affinity to 5'-FAM/3'-TAMRA labeled c-MYC 22-mer G-quadruplex DNA (unknown origin) at 4 uM in presence of 26-mer duplex DNA by TR-FRET assay
[25] = Binding affinity to 8-bp AT rich duplex DNA (unknown origin) at 150 uM incubated for 2 hrs by 1H NMR method
[26] = Antiproliferative activity against human MCR5A cells after 72 hrs by WST-1 assay; assay type: cell-based; summary of the method: as §3
[27] = Binding affinity to c-MYC2345 G-quadruplex DNA (unknown origin) at 150 uM incubated for 2 hrs by 1H NMR method
[28] = target: Telomerase reverse transcriptase (Homo sapiens) (UniProt O14746); assay: Inhibition of telomerase activity in human MDA-MB-231 cells using amplifour TS primer at 11 uM preincubated for 48 to 72 hrs followed by primer addition measured after 30 mins by fluorescence plate reader analysis relative to control; assay type: cell-based
Summary of the method: (§5)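 MDA-MB-231 seeded at 2 × 10^5 cells per T-25 flask the evening before, then treated with vehicle or compound for 48 or 72 h. Harvested cells lysed in CHAPS buffer with RNase inhibitor, 30 min on ice; supernatant kept after 12,000 × g spin. TRAPeze XL fluorescence assay used 1000 cell-equivalents, 30 min at 30 °C; TPG units from product/internal-standard ratio; inhibition relative to untreated cells.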

MDA-MB-231 [29] = assay: Antiproliferative activity against human MDA-MB-231 cells after 72 hrs by WST-1 assay; assay type: functional; settings: MDA-MB-231, 72 h; summary of the method: as §2
[30] = target: Telomerase reverse transcriptase (Homo sapiens) (UniProt O14746); assay: Inhibition of telomerase activity in human MDA-MB-231 cells using amplifour TS primer preincubated for 48 to 72 hrs followed by primer addition measured after 30 mins by fluorescence plate reader analysis relative to control; assay type: cell-based
Summary of the method: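 MDA-MB-231 cells, 2 × 10⁵ per T-25 flask, were treated the next morning with vehicle or compound at 0.5×, 1×, 2× or 4× GI50. After 48 or 72 h they were lysed in CHAPS buffer with RNase inhibitor on ice for 30 min. Lysate (1000 cell-equivalents) went into a fluorescent TRAP reaction at 30 °C for 30 min. TPG units were taken against an internal standard, and inhibition was expressed relative to untreated cells.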

MDA-MB-231 [31] = assay: Cytotoxicity against human MDA-MB-231 cells assessed as reduction in cell viability at 27.25 uM after 24 hrs by […]; settings: mda-mb-231, 24 h
[32] = Binding affinity to c-kit1 22-mer G-quadruplex DNA (unknown origin) at 150 uM incubated for 2 hrs by 1H NMR method
[33] = target: Telomerase reverse transcriptase (Homo sapiens) (UniProt O14746); assay: Inhibition of telomerase activity in human MDA-MB-231 cells using amplifour TS primer at 12.4 uM preincubated for 48 hrs followed by primer addition measured after 30 mins by fluorescence plate reader analysis relative to control; assay type: cell-based; summary of the method: as §5
MDA-MB-231 [34] = assay: Binding affinity to c-MYC G-quadruplex DNA in human MDA-MB-231 cells assessed as inhibition of c-MYC protein expression at 19.5 uM incubated for 24 hrs by Western blot analysis relative to control; assay type: cell-based; summary of the method: as §4
[35] = Antiproliferative activity against human bone marrow cells assessed as cell viability at 20 uM after 72 hrs by WST-1 assay relative to control; assay type: cell-based; settings: read-out: Activity; summary of the method: as §2
[36] = target: Telomerase reverse transcriptase (Homo sapiens) (UniProt O14746); assay: Inhibition of telomerase activity in human MDA-MB-231 cells using amplifour TS primer at 12.4 uM preincubated for 72 hrs followed by primer addition measured after 30 mins by fluorescence plate reader analysis relative to control; assay type: cell-based; summary of the method: as §5
MDA-MB-231 [37] = assay: Binding affinity to c-MYC G-quadruplex DNA in human MDA-MB-231 cells assessed as inhibition of c-MYC protein expression at 19.5 uM incubated for 6 hrs by Western blot analysis relative to control; assay type: cell-based; summary of the method: as §4
[38] = Antiproliferative activity against human MCR5A cells assessed as cell viability at 20 uM after 72 hrs by WST-1 assay relative to control; assay type: cell-based; settings: read-out: Activity; summary of the method: as §2

Sequence of Telomerase reverse transcriptase (Homo sapiens) (O14746 whole entry): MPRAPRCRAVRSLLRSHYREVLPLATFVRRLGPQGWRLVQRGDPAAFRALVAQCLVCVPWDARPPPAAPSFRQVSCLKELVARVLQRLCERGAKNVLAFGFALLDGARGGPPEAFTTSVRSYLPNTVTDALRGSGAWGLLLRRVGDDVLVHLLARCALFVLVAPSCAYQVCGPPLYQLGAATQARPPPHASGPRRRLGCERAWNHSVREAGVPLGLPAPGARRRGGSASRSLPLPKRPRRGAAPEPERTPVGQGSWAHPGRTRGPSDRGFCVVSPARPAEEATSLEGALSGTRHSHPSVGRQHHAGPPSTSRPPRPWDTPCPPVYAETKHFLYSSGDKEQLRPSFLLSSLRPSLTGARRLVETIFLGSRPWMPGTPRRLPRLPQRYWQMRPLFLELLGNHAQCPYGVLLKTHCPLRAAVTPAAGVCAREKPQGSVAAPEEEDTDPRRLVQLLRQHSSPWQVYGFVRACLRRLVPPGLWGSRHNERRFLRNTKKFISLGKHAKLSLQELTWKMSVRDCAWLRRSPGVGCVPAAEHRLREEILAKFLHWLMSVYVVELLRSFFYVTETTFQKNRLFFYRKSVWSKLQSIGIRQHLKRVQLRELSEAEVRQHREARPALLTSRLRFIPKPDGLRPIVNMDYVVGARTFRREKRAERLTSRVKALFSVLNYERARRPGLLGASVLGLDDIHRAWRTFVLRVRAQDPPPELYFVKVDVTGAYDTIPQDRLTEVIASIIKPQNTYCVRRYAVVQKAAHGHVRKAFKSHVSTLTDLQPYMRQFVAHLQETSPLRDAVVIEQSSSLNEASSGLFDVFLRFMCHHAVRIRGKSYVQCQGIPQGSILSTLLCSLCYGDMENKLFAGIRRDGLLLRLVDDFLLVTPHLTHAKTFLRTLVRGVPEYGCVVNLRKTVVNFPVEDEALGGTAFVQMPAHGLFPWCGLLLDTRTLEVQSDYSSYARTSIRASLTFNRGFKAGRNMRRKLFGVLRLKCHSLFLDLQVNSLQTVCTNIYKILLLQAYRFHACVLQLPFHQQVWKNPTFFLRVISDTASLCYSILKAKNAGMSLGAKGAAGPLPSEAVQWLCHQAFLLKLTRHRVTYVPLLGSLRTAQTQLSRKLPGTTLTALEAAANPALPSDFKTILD

Structure (SMILES)	ΔTm [3] [°C]	ΔTm [6] [°C]	ΔTm [7] [°C]	GI50 [11] [µM]	ΔTm [12] [°C]	ΔTm [15] [°C]	GI50 [18] [µM]	inhibition [20]	inhibition [22]	inhibition [23]	Activity [24]	Activity [25]	Activity [27]	GI50 (MDA-MB-231 [29]) [µM]	Activity [32]	also measured
N=C(N)c1ccc(/N=N/Nc2ccc(C(=N)N)cc2)cc1 [DIMINAZENE]	24.1	16.6	18.3	> 25	11.7	6.8										pKd [1]: 6.00; inhibition [2]: Active; pKd [4]: 9.00; inhibition [5]: Active; inhibition [8]: Active; Selectivity ratio [9]: 1000; pKd [10]: 9.00; viability at 20 µM [13]: ≥ 75%; Selectivity ratio [14]: 1000; viability at 20 µM (MDA-MB-231 [16]): ≥ 75%
N=C(N)c1ccc(/N=N/Nc2cccc(C#Cc3ccc(F)cc3)c2)cc1	6.9	< 5	8.6	5	5.67	< 5	5.3	inactive	inactive	Active	inactive	inactive	Active	5.5	Active	GI50 at 72 h [17]: 5.6 µM; inhibition (MDA-MB-231 [19]): 40%; inhibition (MDA-MB-231 [21]): 67%; GI50 at 72 h [26]: 8.3 µM; inhibition [28]: < 50%; inhibition [30]: Dose-dependent effect; Activity (MDA-MB-231 [31]): Toxic
N=C(N)c1ccc(/N=N/Nc2ccccc2C#Cc2ccc(F)cc2)cc1	2.7	< 5	8.8	9.5	5.12	< 5	7.4	inactive	inactive	Active	inactive	inactive	Active	6.2	Active	inhibition [33]: 20%; inhibition (MDA-MB-231 [34]): 100%; viability at 72 h, 20 µM [35]: ≥ 75%; inhibition [36]: 30%; inhibition (MDA-MB-231 [37]): inactive; viability at 72 h, 20 µM [38]: ≥ 75%
